Measurements as given in ChEMBL document CHEMBL5154634, “A Modular Synthetic Route Involving N-Aryl-2-nitrosoaniline Intermediates Leads to a New Series of 3-Substituted Halogenated Phenazine Antibacterial Agents” (J Med Chem, 2021).
Converted amounts (≈) assume the structure as drawn. The source made the active and inactive calls. No cut-off for these calls is given here.

How the values were obtained:
[1] = tested on: Staphylococcus aureus; assay: Antibacterial activity against methicillin-resistant Staphylococcus aureus 129 assessed as bacterial growth inhibition; assay type: functional
[2] = tested on: Staphylococcus aureus; assay: Induction of iron starvation in methicillin-resistant Staphylococcus aureus BAA-1707 biofilms assessed as upregulation of sfaA gene expression at 1 uM incubated for 4 hrs by RT-qPCR analysis; assay type: functional
Summary of the method: (§1)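 MRSA BAA-1707 grown in TSB with 0.5% glucose to OD600 ~0.8–1.0, then biofilms formed 20 h at 37 °C statically in gelatin-coated 24-well plates. Biofilms treated 4 h at 37 °C with compound (1 μM or 1/10 MBEC) or DMSO vehicle. RNA extracted; only RIN ≥7 samples used. One-step SYBR RT-qPCR; ΔCT normalised to ptaA. Three independent experiments.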

[3] = tested on: Staphylococcus epidermidis; assay: Antibiofilm activity against methicillin-resistant Staphylococcus epidermidis ATCC 35984 biofilms assessed as reduction of viable biofilm cells at MBEC measured by CBD assay; assay type: functional
Summary of the method: (§2)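 After the Calgary biofilm device assay, treated and untreated pegs were removed, sonicated 30 min in PBS and plated for CFU per peg. Log10 reduction of viable biofilm cells at the MBEC determined by comparison with untreated pegs. At least three independent experiments.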

[4] = tested on: HepG2; assay: Cytotoxicity against human HepG2 cells assessed as reduction in cell viability […] by Alamar blue assay; assay type: toxicity, cell-based
[5] = tested on: Staphylococcus aureus; assay: Antibiofilm activity against methicillin-resistant Staphylococcus aureus BAA-1707 biofilms assessed as biofilm killing at MBEC measured by CBD assay; assay type: functional
[6] = tested on: Mycobacterium tuberculosis; assay: Antibacterial activity against Mycobacterium tuberculosis CDC1551 assessed as bacterial growth inhibition incubated for 5 days by luminescence based analysis; assay type: functional; conditions: CDC1551, 120 h, time 5 day
Summary of the method: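 Bioluminescent Mtb-lux CDC1551 reporter grown in Middlebrook 7H9 with 0.05% Tween 80, 10% OADC and kanamycin to OD600 0.4–0.8, then diluted to OD600 0.02. Added to twofold drug dilutions (0.003–200 μM). Incubated 5 days at 37 °C, 5% CO2. Luminescence read against 1% DMSO and 10 μM rifampicin controls to give % growth inhibition. MIC taken from a modified Gompertz fit.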

[7] = tested on: Mycobacterium tuberculosis; assay: Antibacterial activity against Mycobacterium tuberculosis H37Ra ATCC 25177 assessed as bacterial growth inhibition incubated for 7 days by absorbance based analysis; assay type: functional; conditions: H37Ra ATCC 25177, 168 h, time 7 day
Summary of the method: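 H37Ra grown 2 weeks in Middlebrook 7H9, then diluted to OD600 0.01. Compounds added in twofold dilutions, final 0.024–50 μM, with 0.5% DMSO and streptomycin as positive control. Incubated 7 days at 37 °C. MIC is the lowest concentration with no growth, with OD600 recorded. At least three independent experiments.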

[8] = tested on: Enterococcus faecalis; assay: Antibacterial activity against Enterococcus faecalis OG1RF ATCC 47077 assessed as bacterial growth inhibition incubated for 16 hrs by broth microdilution susceptibility test; assay type: functional
[9] = tested on: Staphylococcus aureus; assay: Antibiofilm activity against methicillin-resistant Staphylococcus aureus BAA-1707 biofilms assessed as reduction of viable biofilm cells at MBEC measured by CBD assay; assay type: functional; summary of the method: as §2
[10] = tested on: Staphylococcus epidermidis; assay: Bactericidal activity against methicillin-resistant Staphylococcus epidermidis ATCC 35984 planktonic cells assessed as planktonic eradication incubated for 24 hrs followed by incubation for overnight in fresh medium by Calgary biofilm device assay; assay type: functional
Summary of the method: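 Calgary biofilm device. Biofilms grown 24 h at 37 °C in TSB with 0.5% glucose, then challenged 24 h with twofold compound dilutions. 20 μL of challenge medium transferred into fresh TSB with 0.5% glucose and incubated overnight at 37 °C. MBC is the concentration with no visible turbidity. At least three independent experiments.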

[11] = tested on: Staphylococcus aureus; assay: Antibacterial activity against methicillin-resistant Staphylococcus aureus 147 assessed as bacterial growth inhibition; assay type: functional
[12] = tested on: HEK293; assay: Cytotoxicity against human HEK293 cells assessed as reduction in cell viability incubated for 72 hrs by MTT assay; assay type: toxicity, cell-based
Summary of the method: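 HEK-293 cells in DMEM with 10% FBS, 10⁴ cells/well, seeded overnight. Exposed to 0–200 μM (twofold steps, n = 6) for 72 h at 37 °C. MTT 5 mg/mL added for 4 h, formazan dissolved in DMSO, OD read at 570 nm. Inhibition % = (1 − test/untreated OD) × 100.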

[13] = tested on: J774; assay: Cytotoxicity against mouse J774 cells assessed as reduction in cell viability […] by Alamar blue assay; assay type: toxicity, cell-based
[14] = tested on: Staphylococcus aureus; assay: Induction of iron starvation in methicillin-resistant Staphylococcus aureus BAA-1707 biofilms assessed as upregulation of sbnC gene expression at 1 uM incubated for 4 hrs by RT-qPCR analysis; assay type: functional; summary of the method: as §1
[15] = tested on: Staphylococcus aureus; assay: Induction of iron starvation in methicillin-resistant Staphylococcus aureus BAA-1707 biofilms assessed as upregulation of isdB gene expression at 1/10XMBEC incubated for 4 hrs by RT-qPCR analysis; assay type: functional; summary of the method: as §1
[16] = tested on: Erythrocyte; assay: Hemolytic activity against human RBC at 200 uM measured after 1 hr; assay type: toxicity, cell-based
Summary of the method: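 2% hRBCs exposed to compound at 200 μM final, added from DMSO stock, for 1 h at 37 °C. Supernatant OD read at 405 nm. Hemolysis normalized between DMSO (0%) and Triton X (100%); three independent experiments.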

[17] = tested on: Staphylococcus epidermidis; assay: Antibiofilm activity against methicillin-resistant Staphylococcus epidermidis ATCC 35984 biofilms assessed as biofilm killing at 3.13 uM measured by CBD assay; assay type: functional
[18] = tested on: Staphylococcus aureus; assay: Induction of iron starvation in methicillin-resistant Staphylococcus aureus BAA-1707 biofilms assessed as upregulation of sfaA gene expression at 1/10XMBEC incubated for 4 hrs by RT-qPCR analysis; assay type: functional; summary of the method: as §1
[19] = tested on: Staphylococcus aureus; assay: Induction of iron starvation in methicillin-resistant Staphylococcus aureus BAA-1707 biofilms assessed as upregulation of sbnC gene expression at 1/10XMBEC incubated for 4 hrs by RT-qPCR analysis; assay type: functional; summary of the method: as §1
[20] = tested on: Staphylococcus epidermidis; assay: Antibiofilm activity against methicillin-resistant Staphylococcus epidermidis ATCC 35984 biofilms assessed as reduction of viable biofilm cells at 3.13 uM measured by CBD assay; assay type: functional
[21] = Binding affinity to Fe2+ assessed as compound-Fe2+ complex formation by UV-vis spectroscopy
[22] = tested on: Staphylococcus aureus; assay: Induction of iron starvation in methicillin-resistant Staphylococcus aureus BAA-1707 biofilms assessed as upregulation of isdB gene expression at 1 uM incubated for 4 hrs by RT-qPCR analysis; assay type: functional; summary of the method: as §1
[23] = tested on: Staphylococcus aureus; assay: Antibacterial activity against methicillin-resistant Staphylococcus aureus clinical isolate 1 assessed as bacterial growth inhibition; assay type: functional
[24] = tested on: Staphylococcus aureus; assay: Antibacterial activity against methicillin-resistant Staphylococcus aureus 156 assessed as bacterial growth inhibition; assay type: functional
[25] = tested on: Enterococcus faecium; assay: Antibacterial activity against vancomycin-resistant Enterococcus faecium ATCC 700221 assessed as bacterial growth inhibition incubated for 16 hrs by broth microdilution susceptibility test; assay type: functional
Summary of the method: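 CLSI broth microdilution with 11 twofold dilutions (0.05–50 μM). Medium was LB for the staphylococci and BHI for VRE 700221. About 10^5 cells per well from a log-phase culture. […] DMSO vehicle up to 0.5% v/v. At least three independent experiments.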

Cc1cccc2nc3c(O)c(Br)c(Cl)c(Br)c3nc12
MIC [1]: 0.06 µM (≈ 0.0241 µg/mL) | Activity [2]: Active | Activity [3]: 3.65 log10CFU | IC50 [4]: > 200 µM | Activity [5]: 99.9% | MIC [6]: 1.59 µM (≈ 0.64 µg/mL) | MIC [7]: […] | MIC [8]: 0.2 µM (≈ 0.0805 µg/mL) | Activity [9]: 2.55 log10CFU | MBC [10]: 0.78 µM (≈ 0.314 µg/mL) | MIC [11]: 0.06 µM (≈ 0.0241 µg/mL) | IC50 [12]: 18.3 µM | IC50 [13]: > 200 µM | Activity [14]: Active | Activity [15]: Active | Activity [16]: <= 1% | Activity [17]: 99.999% | Activity [18]: Active | Activity [19]: Active | Activity [20]: 5 log10CFU | Activity [21]: Active | Activity [22]: Active | MIC [23]: 0.06 µM (≈ 0.0241 µg/mL) | MIC [24]: 0.06 µM (≈ 0.0241 µg/mL) | MIC [25]: 0.1 µM (≈ 0.0402 µg/mL)
